Measurements: ChEMBL document CHEMBL1141140, “Antifungal agents. 11. N-substituted derivatives of 1-[(aryl)(4-aryl-1H-pyrrol-3-yl)methyl]-1H-imidazole: synthesis, anti-Candida activity, and QSAR studies” (2005)
In brackets after ≈: the same amount, converted by molar mass.

How the values were obtained:
Format in all cases: functional
Candida albicans [1] = experiment: In vitro minimal inhibitory concentration against Candida albicans with percentage of resistant strains %R = 33.33 (MIC > 64 ug/mL) at a range of 1-4 ug/mL
Candida albicans [2] = experiment: In vitro concentration causing 50% inhibition of Candida albicans with percentage of resistant strains %R = 33.33 (MIC > 64 ug/mL) at a range of 1-4 ug/mL
Candida albicans [3] = experiment: In vitro concentration causing 90% inhibition of Candida albicans with percentage of resistant strains %R = 33.33 (MIC > 64 ug/mL) at a range of 1-4 ug/mL
Candida albicans [4] = experiment: Ratio of the in vitro minimal inhibitory to that of bifonazole against Candida albicans (MIC(compound)/MIC(bifonazole))
Procedure, shortened: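 Broth microdilution per NCCLS M27-A2 against 12 Candida albicans strains (AIDS oropharyngeal, HIV vulvovaginitis isolates, ATCC 24433 and 20891, lab strains 3153 and CA2). Inoculum ~10^4 cells/mL in RPMI 1640, pH 7.0; DMSO stocks 6.4 mg/mL, twofold dilutions 0.016–64 μg/mL; read at 24 h, 28 °C, no visible growth. Mean MIC over strains converted to μmol/mL, divided by bifonazole MIC.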

Candida albicans [5] = experiment: In vitro minimal inhibitory concentration against Candida albicans with percentage of resistant strains %R = 25 (MIC > 64 ug/mL) at a range of 0.5-2 ug/mL
Candida albicans [6] = experiment: In vitro concentration causing 50% inhibition of Candida albicans with percentage of resistant strains %R = 25 (MIC > 64 ug/mL) at a range of 0.5-2 ug/mL
Candida albicans [7] = experiment: In vitro concentration causing 90% inhibition of Candida albicans with percentage of resistant strains %R = 25 (MIC > 64 ug/mL) at a range of 0.5-2 ug/mL
Candida albicans [8] = experiment: In vitro minimal inhibitory concentration against Candida albicans with percentage of resistant strains %R = 50 (MIC > 64 ug/mL) at a range of 2-4 ug/mL
Candida albicans [9] = experiment: In vitro concentration causing 50% inhibition of Candida albicans with percentage of resistant strains %R = 50 (MIC > 64 ug/mL) at a range of 2-4 ug/mL
Candida albicans [10] = experiment: In vitro concentration causing 90% inhibition of Candida albicans with percentage of resistant strains %R = 50 (MIC > 64 ug/mL) at a range of 2-4 ug/mL
Candida albicans [11] = experiment: In vitro minimal inhibitory concentration against Candida albicans with percentage of resistant strains %R = 36 (MIC > 64 ug/mL) at a range of 0.5-2 ug/mL
Candida albicans [12] = experiment: In vitro concentration causing 50% inhibition of Candida albicans with percentage of resistant strains %R = 36 (MIC > 64 ug/mL) at a range of 0.5-2 ug/mL
Candida albicans [13] = experiment: In vitro concentration causing 90% inhibition of Candida albicans with percentage of resistant strains %R = 36 (MIC > 64 ug/mL) at a range of 0.5-2 ug/mL
Candida albicans [14] = experiment: In vitro minimal inhibitory concentration against Candida albicans with percentage of resistant strains %R = 41.66 (MIC > 64 ug/mL) at a range of 0.5-2 ug/mL
Candida albicans [15] = experiment: In vitro concentration causing 50% inhibition of Candida albicans with percentage of resistant strains %R = 41.66 (MIC > 64 ug/mL) at a range of 0.5-2 ug/mL
Candida albicans [16] = experiment: In vitro concentration causing 90% inhibition of Candida albicans with percentage of resistant strains %R = 41.66 (MIC > 64 ug/mL) at a range of 0.5-2 ug/mL
Candida albicans [17] = experiment: In vitro concentration causing 50% inhibition of Candida albicans with percentage of resistant strains %R = 45.45 (MIC > 64 ug/mL) at a range of 0.125-0.5 ug/mL
Candida albicans [18] = experiment: In vitro minimal inhibitory concentration against Candida albicans with percentage of resistant strains %R = 45.45 (MIC > 64 ug/mL) at a range of 0.125-0.5 ug/mL
Candida albicans [19] = experiment: In vitro concentration causing 90% inhibition of Candida albicans with percentage of resistant strains %R = 45.45 (MIC > 64 ug/mL) at a range of 0.125-0.5 ug/mL
Candida albicans [20] = experiment: In vitro minimal inhibitory concentration against Candida albicans with percentage of resistant strains %R = 0 (MIC > 64 ug/mL) at a range of 0.062-2 ug/mL
Candida albicans [21] = experiment: In vitro concentration causing 50% inhibition of Candida albicans with percentage of resistant strains %R = 0 (MIC > 64 ug/mL) at a range of 0.062-2 ug/mL
Candida albicans [22] = experiment: In vitro concentration causing 90% inhibition of Candida albicans with percentage of resistant strains %R = 0 (MIC > 64 ug/mL) at a range of 0.062-2 ug/mL
Candida albicans [23] = experiment: In vitro minimal inhibitory concentration against Candida albicans with percentage of resistant strains %R = 25 (MIC > 64 ug/mL) at a range of 0.062-0.25 ug/mL
Candida albicans [24] = experiment: In vitro concentration causing 50% inhibition of Candida albicans with percentage of resistant strains %R = 25 (MIC > 64 ug/mL) at a range of 0.062-0.25 ug/mL
Candida albicans [25] = experiment: In vitro concentration causing 90% inhibition of Candida albicans with percentage of resistant strains %R = 25 (MIC > 64 ug/mL) at a range of 0.062-0.25 ug/mL
Candida albicans [26] = experiment: In vitro minimal inhibitory concentration against Candida albicans with percentage of resistant strains %R = 66 (MIC > 64 ug/mL) at a range of 2-8 ug/mL
Candida albicans [27] = experiment: In vitro concentration causing 50% inhibition of Candida albicans with percentage of resistant strains %R = 66 (MIC > 64 ug/mL) at a range of 2-8 ug/mL
Candida albicans [28] = experiment: In vitro concentration causing 90% inhibition of Candida albicans with percentage of resistant strains %R = 66 (MIC > 64 ug/mL) at a range of 2-8 ug/mL

## Cn1cc(-c2ccc(-n3cccc3)cc2)c(C(c2ccc(Cl)cc2Cl)n2ccnc2)c1 (stereo not given)
Candida albicans [1]
  MIC: 3.12 µg/mL (≈ 6.97 µM)
Candida albicans [2]
  MIC50: 4 µg/mL (≈ 8.94 µM)
Candida albicans [3]
  MIC90: 4 µg/mL (≈ 8.94 µM)
Candida albicans [4]
  Ratio: 0.62

## CCn1cc(-c2ccc(Cl)cc2)c(C(c2ccc(Cl)cc2Cl)n2ccnc2)c1 (stereo not given)
Candida albicans [5]
  MIC: 1.5 µg/mL (≈ 3.48 µM)
Candida albicans [6]
  MIC50: 2 µg/mL (≈ 4.64 µM)
Candida albicans [7]
  MIC90: 2 µg/mL (≈ 4.64 µM)
Candida albicans [4]
  Ratio: 0.31

## COC(Cn1cc(-c2ccc(Cl)cc2)c(C(c2ccc(Cl)cc2Cl)n2ccnc2)c1)OC (stereo not given)
Candida albicans [8]
  MIC: 2.66 µg/mL (≈ 5.42 µM)
Candida albicans [9]
  MIC50: 2 µg/mL (≈ 4.07 µM)
Candida albicans [10]
  MIC90: 4 µg/mL (≈ 8.15 µM)
Candida albicans [4]
  Ratio: 0.48

## Cn1cc(-c2ccccc2Cl)c(C(c2ccc(Cl)cc2Cl)n2ccnc2)c1 (stereo not given)
Candida albicans [11]
  MIC: 1.71 µg/mL (≈ 4.1 µM)
Candida albicans [12]
  MIC50: 2 µg/mL (≈ 4.8 µM)
Candida albicans [13]
  MIC90: 2 µg/mL (≈ 4.8 µM)
Candida albicans [4]
  Ratio: 0.36

## CCn1cc(-c2ccc(Cl)cc2Cl)c(C(c2ccc(Cl)cc2Cl)n2ccnc2)c1 (stereo not given)
Candida albicans [14]
  MIC: 1.21 µg/mL (≈ 2.6 µM)
Candida albicans [15]
  MIC50: 1 µg/mL (≈ 2.15 µM)
Candida albicans [16]
  MIC90: 2 µg/mL (≈ 4.3 µM)
Candida albicans [4]
  Ratio: 0.23

## OC(Cn1cncn1)(Cn1cncn1)c1ccc(F)cc1F [FLUCONAZOLE]
Candida albicans [17]
  MIC50: 0.25 µg/mL (≈ 0.816 µM)
Candida albicans [18]
  MIC: 0.24 µg/mL (≈ 0.784 µM)
Candida albicans [19]
  MIC90: 0.5 µg/mL (≈ 1.63 µM)
Candida albicans [4]
  Ratio: 0.069

## C=CCn1cc(-c2ccc(Cl)cc2Cl)c(C(c2ccc(Cl)cc2Cl)n2ccnc2)c1 (stereo not given)
Candida albicans [20]
  MIC: 0.65 µg/mL (≈ 1.36 µM)
Candida albicans [21]
  MIC50: 0.25 µg/mL (≈ 0.524 µM)
Candida albicans [22]
  MIC90: 1 µg/mL (≈ 2.1 µM)
Candida albicans [4]
  Ratio: 0.12

## CCC(C)n1ncn(-c2ccc(N3CCN(c4ccc(OC[C@H]5CO[C@](Cn6cncn6)(c6ccc(Cl)cc6Cl)O5)cc4)CC3)cc2)c1=O (stereo not given in full) [ITRACONAZOLE]
Candida albicans [23]
  MIC: 0.096 µg/mL (≈ 0.136 µM)
Candida albicans [24]
  MIC50: 0.062 µg/mL (≈ 0.0879 µM)
Candida albicans [25]
  MIC90: 0.125 µg/mL (≈ 0.177 µM)

## CCn1cc(-c2cccc3ccccc23)c(C(c2ccc(Cl)cc2Cl)n2ccnc2)c1 (stereo not given)
Candida albicans [26]
  MIC: 5.5 µg/mL (≈ 12.3 µM)
Candida albicans [27]
  MIC50: 4 µg/mL (≈ 8.96 µM)
Candida albicans [28]
  MIC90: 8 µg/mL (≈ 17.9 µM)
Candida albicans [4]
  Ratio: 1.1
